According to ChEMBL document CHEMBL2346534, “Design, synthesis and in vitro anti-proliferative activity of 4,6-quinazolinediamines as potent EGFR-TK inhibitors” (Eur J Med Chem, 2013):

Assays:
BT-549 = assay: Cytotoxicity against human BT549 cells after 48 hrs by SRB assay; format: functional; settings: BT-549, 48 h
Summary of the method: (§1)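 NCI 60-panel five-dose screen. Cells in RPMI 1640 with 5% FBS and 2 mM L-glutamine, plated at 5000–40,000 cells/well by doubling time, preincubated 24 h at 37 °C/5% CO2. Drug from DMSO stock added at 0.01, 0.1, 1, 10 and 100 µM, then 48 h. TCA fixation, SRB stain, absorbance at 515 nm, time-zero plates included. GI50 = 50% reduction in net protein increase versus control.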

KM12 = assay: Cytotoxicity against human KM12 cells after 48 hrs by SRB assay; format: functional; settings: KM12, 48 h; summary of the method: as §1
NCI-H226 = assay: Cytotoxicity against human NCI-H226 cells after 48 hrs by SRB assay; format: functional; settings: NCI-H226, 48 h
Summary of the method: (§2)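 NCI 60-panel five-dose screen. Cells in RPMI 1640 with 5% FBS and 2 mM L-glutamine are plated at 5000–40,000 cells/well by doubling time and preincubated 24 h at 37 °C in 5% CO2. Drug in DMSO is tested at 0.01, 0.1, 1, 10 and 100 μM for 48 h. Cells are TCA-fixed, stained with SRB and read at 515 nm. GI50 is the concentration giving 50% reduction in net protein increase relative to time-zero and control plates.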

MDA-MB-468 = assay: Cytotoxicity against human MDA-MB-468 cells after 48 hrs by SRB assay; format: functional; settings: MDA-MB-468, 48 h; summary of the method: as §2
[1] = molecular target: Epidermal growth factor receptor (Homo sapiens, UniProt P00533); assay: Inhibition of EGFR tyrosine kinase (unknown origin) using poly (Glu,Tyr) as substrate after 30 mins by ADP-GloTM assay
IGROV-1 = assay: Cytotoxicity against human IGROV1 cells after 48 hrs by SRB assay; format: functional; settings: IGROV-1, 48 h; summary of the method: as §1
HCT-15 = assay: Cytotoxicity against human HCT15 cells after 48 hrs by SRB assay; format: functional; settings: HCT-15, 48 h; summary of the method: as §1
786-0 = assay: Cytotoxicity against human 786-0 cells after 48 hrs by SRB assay; format: functional; settings: 786-0, 48 h; summary of the method: as §1
MDA-MB-435 = assay: Cytotoxicity against human MDA-MB-435 cells after 48 hrs by SRB assay; format: functional; settings: MDA-MB-435, 48 h; summary of the method: as §1
A549 = assay: Cytotoxicity against human A549/ATCC cells after 48 hrs by SRB assay; format: functional; settings: A549, 48 h; summary of the method: as §1
NCI-H522 = assay: Cytotoxicity against human NCI-H522 cells after 48 hrs by SRB assay; format: functional; settings: NCI-H522, 48 h; summary of the method: as §2
COLO 205 = assay: Cytotoxicity against human COLO205 cells after 48 hrs by SRB assay; format: functional; settings: COLO 205, 48 h; summary of the method: as §1
PC-3 = assay: Cytotoxicity against human PC3 cells after 48 hrs by SRB assay; format: functional; settings: PC-3, 48 h; summary of the method: as §2
LOX IMVI = assay: Cytotoxicity against human LOXIMVI cells after 48 hrs by SRB assay; format: functional; summary of the method: as §1
[2] = Cytotoxicity against human NCI-ADR-RES cells after 48 hrs by SRB assay; format: functional; summary of the method: as §2
CCRF-CEM = assay: Cytotoxicity against human CCRF-CEM cells after 48 hrs by SRB assay; format: functional; summary of the method: as §1
SN12C = assay: Cytotoxicity against human SN12C cells after 48 hrs by SRB assay; format: functional; summary of the method: as §2
SK-MEL-28 = assay: Cytotoxicity against human SK-MEL-28 cells after 48 hrs by SRB assay; format: functional; settings: SK-MEL-28, 48 h; summary of the method: as §2
TK-10 = assay: Cytotoxicity against human TK10 cells after 48 hrs by SRB assay; format: functional; settings: TK-10, 48 h
Summary of the method: (§3)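 NCI 60 five-dose screen. Cells in RPMI 1640 with 5% FBS and 2 mM L-glutamine, plated at 5000–40,000 cells/well by doubling time, pre-incubated 24 h at 37 °C, 5% CO2. Time-zero plates TCA-fixed at drug addition. Final concentrations 0.01, 0.1, 1, 10 and 100 µM (DMSO stock), 48 h exposure. TCA fixation, 0.4% SRB stain, absorbance 515 nm. GI50 from [(Ti−Tz)/(C−Tz)]×100 = 50.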

MCF7 = assay: Cytotoxicity against human MCF7 cells after 48 hrs by SRB assay; format: functional; settings: MCF7, 48 h; summary of the method: as §1
HT-29 = assay: Cytotoxicity against human HT-29 cells after 48 hrs by SRB assay; format: functional; settings: HT-29, 48 h; summary of the method: as §1
RPMI-8226 = assay: Cytotoxicity against human RPMI8226 cells after 48 hrs by SRB assay; format: functional; settings: RPMI-8226, 48 h; summary of the method: as §2
UO-31 = assay: Cytotoxicity against human UO31 cells after 48 hrs by SRB assay; format: functional; settings: UO-31, 48 h; summary of the method: as §3
MOLT-4 = assay: Cytotoxicity against human MOLT4 cells after 48 hrs by SRB assay; format: functional; settings: MOLT-4, 48 h; summary of the method: as §2
SR = assay: Cytotoxicity against human SR cells after 48 hrs by SRB assay; format: functional; summary of the method: as §2
HCT-116 = assay: Cytotoxicity against human HCT116 cells after 48 hrs by SRB assay; format: functional; settings: HCT-116, 48 h; summary of the method: as §1
Hs-578T = assay: Cytotoxicity against human Hs578T cells after 48 hrs by SRB assay; format: functional; summary of the method: as §1
[3] = read-out: LC50 (the source's name)

Sequence of Epidermal growth factor receptor (P00533 whole entry): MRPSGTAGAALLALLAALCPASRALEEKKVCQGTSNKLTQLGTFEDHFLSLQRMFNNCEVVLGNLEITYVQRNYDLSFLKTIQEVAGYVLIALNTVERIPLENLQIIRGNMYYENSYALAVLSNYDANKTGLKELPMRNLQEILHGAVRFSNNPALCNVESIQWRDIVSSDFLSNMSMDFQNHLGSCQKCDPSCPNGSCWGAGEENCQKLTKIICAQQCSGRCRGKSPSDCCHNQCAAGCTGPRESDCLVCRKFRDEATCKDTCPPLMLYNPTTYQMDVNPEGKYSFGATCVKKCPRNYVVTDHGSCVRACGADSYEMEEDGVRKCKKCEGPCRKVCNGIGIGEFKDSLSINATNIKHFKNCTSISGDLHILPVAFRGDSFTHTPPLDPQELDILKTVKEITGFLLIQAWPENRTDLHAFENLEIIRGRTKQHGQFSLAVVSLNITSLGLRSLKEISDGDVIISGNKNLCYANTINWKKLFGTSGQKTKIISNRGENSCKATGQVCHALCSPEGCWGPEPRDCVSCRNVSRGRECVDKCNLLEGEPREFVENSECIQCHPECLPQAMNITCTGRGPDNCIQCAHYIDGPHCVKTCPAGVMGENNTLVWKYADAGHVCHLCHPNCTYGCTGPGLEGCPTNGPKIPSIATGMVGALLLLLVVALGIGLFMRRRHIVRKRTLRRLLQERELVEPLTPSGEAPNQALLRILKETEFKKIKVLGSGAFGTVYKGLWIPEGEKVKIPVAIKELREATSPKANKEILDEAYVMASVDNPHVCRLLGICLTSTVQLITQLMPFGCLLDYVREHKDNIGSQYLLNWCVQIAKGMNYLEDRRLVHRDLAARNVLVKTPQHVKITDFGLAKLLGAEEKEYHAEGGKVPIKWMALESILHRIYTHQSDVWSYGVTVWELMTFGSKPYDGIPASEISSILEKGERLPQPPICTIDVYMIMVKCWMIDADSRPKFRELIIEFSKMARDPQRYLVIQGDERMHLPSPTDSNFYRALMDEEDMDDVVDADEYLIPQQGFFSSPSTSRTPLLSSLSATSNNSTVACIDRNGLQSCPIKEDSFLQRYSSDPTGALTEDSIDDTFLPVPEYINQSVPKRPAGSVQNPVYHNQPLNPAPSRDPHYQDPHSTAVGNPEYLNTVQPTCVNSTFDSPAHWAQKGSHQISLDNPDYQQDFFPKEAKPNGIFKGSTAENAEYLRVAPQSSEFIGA

**Q.** For `NC(=O)Nc1ccc2ncnc(Nc3ccc(Cl)cc3)c2c1`, which GI50 (BT-549) is on record?
**A.** 18.2 µM

**Q.** What about the TGI (BT-549) of the same compound?
**A.** 79.3 µM

**Q.** And the CC50 (BT-549; [3])?
**A.** > 100 µM

**Q.** And the GI50 (KM12)?
**A.** 28.4 µM

**Q.** And the TGI (KM12)?
**A.** > 100 µM

**Q.** And the CC50 (KM12; [3])?
**A.** > 100 µM

**Q.** What about the GI50 (NCI-H226) of the same compound?
**A.** 22.3 µM

**Q.** And the TGI (NCI-H226)?
**A.** > 100 µM

**Q.** And the CC50 (NCI-H226; [3])?
**A.** > 100 µM

**Q.** What about the GI50 (MDA-MB-468) of the same compound?
**A.** 1.09 µM

**Q.** What about the TGI (MDA-MB-468) of the same compound?
**A.** 3.95 µM

**Q.** What about the CC50 (MDA-MB-468; [3]) of the same compound?
**A.** > 100 µM

**Q.** And the IC50 [1]?
**A.** 0.061 µM

**Q.** And the GI50 (IGROV-1)?
**A.** 6.85 µM

**Q.** And the TGI (IGROV-1)?
**A.** 27.6 µM

**Q.** What about the CC50 (IGROV-1; [3]) of the same compound?
**A.** 90.1 µM

**Q.** And the GI50 (HCT-15)?
**A.** 17.8 µM

**Q.** And the TGI (HCT-15)?
**A.** > 100 µM

**Q.** What about the CC50 (HCT-15; [3]) of the same compound?
**A.** > 100 µM

**Q.** What about the GI50 (786-0) of the same compound?
**A.** 20.7 µM

**Q.** And the TGI (786-0)?
**A.** 88.9 µM

**Q.** And the CC50 (786-0; [3])?
**A.** > 100 µM

**Q.** And the GI50 (MDA-MB-435)?
**A.** 16.9 µM

**Q.** What about the TGI (MDA-MB-435) of the same compound?
**A.** 47.6 µM

**Q.** What about the CC50 (MDA-MB-435; [3]) of the same compound?
**A.** > 100 µM

**Q.** What about the GI50 (A549) of the same compound?
**A.** 19.2 µM

**Q.** And the TGI (A549)?
**A.** > 100 µM

**Q.** And the CC50 (A549; [3])?
**A.** > 100 µM

**Q.** What about the GI50 (NCI-H522) of the same compound?
**A.** 2.4 µM

**Q.** And the TGI (NCI-H522)?
**A.** 20.9 µM

**Q.** And the CC50 (NCI-H522; [3])?
**A.** > 100 µM

**Q.** And the GI50 (COLO 205)?
**A.** 27.5 µM

**Q.** What about the TGI (COLO 205) of the same compound?
**A.** > 100 µM

**Q.** What about the CC50 (COLO 205; [3]) of the same compound?
**A.** > 100 µM

**Q.** What about the GI50 (PC-3) of the same compound?
**A.** 16.7 µM

**Q.** And the TGI (PC-3)?
**A.** 92.5 µM

**Q.** And the CC50 (PC-3; [3])?
**A.** > 100 µM

**Q.** And the GI50 (LOX IMVI)?
**A.** 19.3 µM

**Q.** And the TGI (LOX IMVI)?
**A.** 68.7 µM

**Q.** What about the CC50 (LOX IMVI; [3]) of the same compound?
**A.** > 100 µM

**Q.** What about the GI50 [2] of the same compound?
**A.** 19.5 µM

**Q.** And the TGI [2]?
**A.** > 100 µM

**Q.** And the CC50 [2, 3]?
**A.** > 100 µM

**Q.** And the GI50 (CCRF-CEM)?
**A.** 16.4 µM

**Q.** What about the TGI (CCRF-CEM) of the same compound?
**A.** > 100 µM

**Q.** What about the CC50 (CCRF-CEM; [3]) of the same compound?
**A.** > 100 µM

**Q.** And the GI50 (SN12C)?
**A.** 11.1 µM

**Q.** And the TGI (SN12C)?
**A.** 50 µM

**Q.** And the CC50 (SN12C; [3])?
**A.** > 100 µM

**Q.** What about the GI50 (SK-MEL-28) of the same compound?
**A.** 26.7 µM

**Q.** What about the TGI (SK-MEL-28) of the same compound?
**A.** > 100 µM

**Q.** What about the CC50 (SK-MEL-28; [3]) of the same compound?
**A.** > 100 µM

**Q.** And the GI50 (TK-10)?
**A.** 0.98 µM

**Q.** What about the TGI (TK-10) of the same compound?
**A.** 16.2 µM

**Q.** What about the CC50 (TK-10; [3]) of the same compound?
**A.** > 100 µM

**Q.** What about the GI50 (MCF7) of the same compound?
**A.** 26.2 µM

**Q.** And the TGI (MCF7)?
**A.** > 100 µM

**Q.** And the CC50 (MCF7; [3])?
**A.** > 100 µM

**Q.** And the GI50 (HT-29)?
**A.** 24 µM

**Q.** And the TGI (HT-29)?
**A.** > 100 µM

**Q.** And the CC50 (HT-29; [3])?
**A.** > 100 µM

**Q.** And the GI50 (RPMI-8226)?
**A.** 20.5 µM

**Q.** And the TGI (RPMI-8226)?
**A.** 78.9 µM

**Q.** And the CC50 (RPMI-8226; [3])?
**A.** > 100 µM

**Q.** What about the GI50 (UO-31) of the same compound?
**A.** 4.22 µM

**Q.** And the TGI (UO-31)?
**A.** 43 µM

**Q.** And the CC50 (UO-31; [3])?
**A.** > 100 µM

**Q.** And the GI50 (MOLT-4)?
**A.** 18.1 µM

**Q.** What about the TGI (MOLT-4) of the same compound?
**A.** 87.1 µM

**Q.** And the CC50 (MOLT-4; [3])?
**A.** > 100 µM

**Q.** What about the GI50 (SR) of the same compound?
**A.** 19.1 µM

**Q.** What about the TGI (SR) of the same compound?
**A.** 75.6 µM

**Q.** What about the CC50 (SR; [3]) of the same compound?
**A.** > 100 µM

**Q.** And the GI50 (HCT-116)?
**A.** 24.9 µM

**Q.** And the TGI (HCT-116)?
**A.** > 100 µM

**Q.** And the CC50 (HCT-116; [3])?
**A.** > 100 µM

**Q.** What about the GI50 (Hs-578T) of the same compound?
**A.** 14.8 µM

**Q.** And the TGI (Hs-578T)?
**A.** 55.9 µM

**Q.** And the CC50 (Hs-578T; [3])?
**A.** > 100 µM
